Measured values taken from ChEMBL document CHEMBL5104200, “Discovery and Biological Characterization of PRMT5:MEP50 Protein-Protein Interaction Inhibitors” (J Med Chem, 2022).
Activity calls are given as the source filed them. No cut-off for these calls is given here.

What was measured:
[1] = target: T1, PRMT5/MEP50 complex (Homo sapiens) (UniProt O14744+Q9BQA1); assay: Inhibition of PRMT5/MEP50 (unknown origin) protein-protein interaction expressed in COS-1 cells at 10 uM incubated for 18 hrs by BiFC screening analysis relative to control; format: cell-based
How it was run: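 Transfected COS-1 cells (VN-PRMT5, VC-MEP50, NLS-CFP) treated at 10 µM or DMSO six hours after transfection; imaged 24 h after transfection. Per-cell YFP:CFP mean intensity ratio normalized to DMSO gives BiFC efficiency; inhibition = 100% minus efficiency. Single biological replicate screen.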

[2] = system: LNCaP; assay: Upregulation of RB1 gene expression in human LNCaP cells at 500 nM after 72 hrs by RT-qPCR analysis; format: functional, cell-based
How it was run: (§1)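 LNCaP seeded in 6 or 10 cm dishes, attached 24 h, treated 500 nM or DMSO for 72 h. RNA by Trizol, integrity checked on agarose gel. RT-qPCR in technical triplicate, CT normalized to GAPDH; three biological replicates, Student's t-test.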

[3] = system: LNCaP; assay: Induction of cell death in human LNCaP cells incubated for 72 hrs by MTT assay; format: functional, cell-based
How it was run: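 LNCaP seeded 7,000 cells/well, attached 24 h, then given an 11-point dilution series plus DMSO control (constant 0.25% DMSO) for 72 h at 37 °C, 5% CO2. MTT at 0.5 mg/mL in complete RPMI for 4 h, then dissolved in DMSO and read at 570 nm. IC50 from regression curve; mean of three biological replicates.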

[4] = target: T1, PRMT5/MEP50 complex (Homo sapiens); assay: Inhibition of PRMT5 /MEP50 protein-protein interaction in human LNCaP cells assessed as reduction in H4R3me2 level after 72 hrs by densitometry method; format: cell-based; settings: DDE = dose-dependent effect
How it was run: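 LNCaP treated 72 h; lysed in RIPA with protease inhibitors, protein by Bradford, 20 µg loaded on 15% gel. Blotted with anti-H4R3 and anti-H4R3me2s, IRDye 800CW secondary, infrared imaging. H4R3me2s integrated intensity normalized to H4R3 versus DMSO; three biological replicates, t-test.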

[5] = target: T1, PRMT5/MEP50 complex (Homo sapiens); assay: Inhibition of PRMT5 /MEP50 protein-protein interaction in human LNCaP cells assessed as increase in IVL gene expression at 500 nM after 72 hrs by RT-qPCR analysis
[6] = target: T1, PRMT5/MEP50 complex (Homo sapiens); assay: Inhibition of PRMT5 /MEP50 protein-protein interaction in human LNCaP cells at 500 nM incubated for 24 hrs by co-immunoprecipitation method; format: cell-based
How it was run: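 LNCaP treated 500 nM or DMSO for 24 h, lysed 1 h at 4 °C in Tris pH 7.4/NaCl/EDTA/Triton buffer with protease inhibitors. 1 mg/mL lysate immunoprecipitated overnight with anti-PRMT5, anti-MEP50 or rabbit IgG on protein A beads. Blots probed for PRMT5 and MEP50; signal normalized to 0.4% input.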

[7] = target: T1, PRMT5/MEP50 complex (Homo sapiens); assay: Inhibition of PRMT5/MEP50 protein-protein interaction in human LNCaP cells assessed as reduction in TGF-beta signalling after 72 hrs
[8] = system: A549; assay: Cytotoxicity against human A549 cells after 72 hrs by MTT assay; format: functional, cell-based; settings: A549, 72 h
[9] = target: T1, PRMT5/MEP50 complex (Homo sapiens); assay: Inhibition of PRMT5/MEP50 (unknown origin) protein-protein interaction expressed in COS-1 cells at 250 to 500 nM incubated for 18 hrs by BiFC screening analysis relative to control; format: cell-based; settings: dose 250-500 nM
How it was run: (§2)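 COS-1 seeded 50,000 cells/well, co-transfected with Myc-VN155-PRMT5, HA-VC-MEP50 and FLAG-NLS-CFP. After 24 h transfection, treated 18 h at 0.5 µM or 0.25 µM (separate screens), then imaged (YFP, CFP). Per-cell YFP:CFP ratio normalized to DMSO gives BiFC efficiency; % inhibition = 100% − efficiency. Single biological replicate screens.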

[10] = system: LNCaP; assay: Upregulation of PTEN gene expression in human LNCaP cells at 500 nM after 72 hrs by RT-qPCR analysis; format: functional, cell-based; how it was run: as §1
[11] = system: COS-1; assay: Induction of cell death in African green monkey COS-1 cells at 10 uM; format: functional, cell-based; settings: Chlorocebus aethiops
[12] = target: T1, PRMT5/MEP50 complex (Homo sapiens); assay: Inhibition of PRMT/MEP50 (unknown origin) protein-protein interaction expressed in COS-1 cells incubated for 18 hrs by BiFC screening analysis; format: cell-based; settings: DDE = dose-dependent effect; how it was run: as §2
[13] = target: T1, PRMT5/MEP50 complex (Homo sapiens); assay: Inhibition of PRMT5/MEP50 (unknown origin) protein-protein interaction expressed in COS-1 cells at 0.25 uM incubated for 18 hrs by BiFC screening analysis relative to control; format: cell-based; how it was run: as §2

CCCCC(=O)Nc1sc2c(c1C(=O)NC1CCS(=O)(=O)C1)CCC(C(C)(C)C)C2 (stereo not drawn)
inhibition [1]: 24%

Cn1cc(C(=O)NCC2CCN(C(=O)c3nc(-c4ccccc4)n4c3CCCCC4)CC2)cn1
inhibition [1]: 24%

CCc1noc(C)c1COc1cccc(C(=O)NNC(=O)c2ccc3ccccc3n2)c1
Activity [2]: Active
IC50 [3]: 430 nM
Activity ([3]; DDE = dose-dependent effect): Dde
inhibition [4]: Dde
inhibition [5]: Active
inhibition [6]: 65.4%
inhibition [7]: Active
IC50 [8]: 447 nM
inhibition [9]: Active
Activity [10]: Active

c1ccc(-n2cnc3ccccc32)cc1
inhibition [1]: 24%

Cc1noc(C)c1COc1cccc(C(=O)NNC(=O)c2ccc3ccccc3n2)c1
Activity [11]: Active
IC50 [3]: 1660 nM
inhibition [12]: Dde
inhibition [13]: 41%

CCN(CC)c1ccc(/C=C2\S/C(=N/NC(=O)c3ccc(Cl)cc3Cl)NC2=O)cc1
inhibition [1]: 24%
